Measurements: ChEMBL document CHEMBL3091329, “Discovery of tetrahydroisoquinoline-based CXCR4 antagonists” (ACS Med Chem Lett, 2013)
pIC50: −log10 of the molar value.

Key:
[1] = Cytotoxicity against human MAGI-CCR5 cells assessed as cell viability after 2 to 6 days by MTS assay
[2] = biological target: T1, C-X-C chemokine receptor type 4 (Homo sapiens, UniProt P61073); experiment: Antagonist activity at CXCR4 in human Chem-1 cells assessed as inhibition of SDF-1alpha-mediated calcium flux preincubated for 10 mins by FLIPR assay; type: functional, cell-based
T1 sequence (P61073 whole entry): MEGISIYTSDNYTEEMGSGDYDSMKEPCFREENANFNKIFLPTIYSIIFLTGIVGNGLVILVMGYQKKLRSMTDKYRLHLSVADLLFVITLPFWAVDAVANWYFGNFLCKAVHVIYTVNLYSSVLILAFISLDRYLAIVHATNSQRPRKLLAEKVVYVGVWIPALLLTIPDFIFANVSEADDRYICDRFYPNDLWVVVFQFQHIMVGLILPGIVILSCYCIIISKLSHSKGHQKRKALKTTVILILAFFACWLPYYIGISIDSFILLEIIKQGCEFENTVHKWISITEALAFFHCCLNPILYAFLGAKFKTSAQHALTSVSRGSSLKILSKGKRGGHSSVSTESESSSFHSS

[3] = biological target: T1, C-X-C chemokine receptor type 4; experiment: Ratio of IC50 for CXCR4 in human MAGI-CCR5 cells assessed as inhibition of HIV-1 3B entry to IC50 for CXCR4 in human Chem-1 cells assessed as inhibition of SDF-1alpha-mediated calcium flux; type: functional, cell-based
How it was run: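 Two IC50s taken as a ratio. The first is from blockade of HIV-1 IIIB attachment in CCR5/CXCR4-expressing HeLaCD4-LTR-β-gal (MAGI) cells, with cytotoxicity (TC50) assessed alongside. The second is from inhibition of CXCL12-induced Ca2+ flux/release in Chem-1 cells. Each assay was run in duplicate.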

Compound	pIC50 [2]	Ratio IC50 [3]	CC50 ([1]; magi-ccr5) [nM]	CC50 ([1]; MAGI-CCR5 cells) [nM]
NCCCCN(C[C@H]1Cc2ccccc2CN1Cc1cocn1)[C@H]1CCCc2cccnc21	6.31	–	> 10000	–
NCCCCN(C[C@@H]1CCc2ccccc2N1)[C@H]1CCCc2cccnc21	–	–	> 30000	–
CC(C)NCCCCN(C[C@H]1Cc2ccccc2CN1)[C@H]1CCCc2cccnc21	8.15	2	–	> 10000
NCCCCN(C[C@@H]1Cc2ccccc2CN1)[C@H]1CCCc2cccnc21	–	–	–	> 10000
CN(C)CCCCN(C[C@H]1Cc2ccccc2CN1)[C@H]1CCCc2cccnc21	8.10	2	–	> 10000
NCCCCN(C[C@H]1NCCc2ccccc21)[C@H]1CCCc2cccnc21	–	–	> 30000	–
NC(=O)NCCCCN(C[C@H]1Cc2ccccc2CN1)[C@H]1CCCc2cccnc21	8.52	–	> 10000	–
NCCCCN(C[C@H]1CCc2ccccc2N1)[C@H]1CCCc2cccnc21	–	–	> 30000	–
CN1Cc2ccccc2C[C@@H]1CN(CCCCN)[C@H]1CCCc2cccnc21	7.41	–	> 10000	–
NCCCCN(C[C@H]1Cc2ccccc2CN1Cc1ccccn1)[C@H]1CCCc2cccnc21	7.25	–	–	> 10000
NCCCCN(C[C@@H]1NCCc2ccccc21)[C@H]1CCCc2cccnc21	–	–	> 30000	–

Further lines, with some results ahead:

pIC50 [2]	Ratio IC50 [3]	Compound	CC50 ([1]; magi-ccr5) [nM]	CC50 ([1]; MAGI-CCR5 cells) [nM]
6.18	–	NCCCCN(C[C@H]1Cc2ccccc2CN1Cc1ccncc1)[C@H]1CCCc2cccnc21	–	> 10000
6.46	–	NCCCCN(C[C@H]1Cc2ccccc2CN1Cc1cccnc1)[C@H]1CCCc2cccnc21	–	> 10000
6.24	–	NCCCCN(C[C@H]1Cc2ccccc2CN1CC(=O)N1CCOCC1)[C@H]1CCCc2cccnc21	> 10000	–
6.74	–	CN(C)C(=O)NCCCCN(C[C@H]1Cc2ccccc2CN1)[C@H]1CCCc2cccnc21	> 10000	–
6.85	–	CC(C)N1Cc2ccccc2C[C@@H]1CN(CCCCN)[C@H]1CCCc2cccnc21	–	> 10000
8.40	–	CC(=O)NCCCCN(C[C@H]1Cc2ccccc2CN1)[C@H]1CCCc2cccnc21	> 10000	–
